Results taken from ChEMBL document CHEMBL1147083, “High-throughput synergy screening identifies microbial metabolites as combination agents for the treatment of fungal infections” (Proc Natl Acad Sci U S A, 2007).

Experiments:
[1] = test system: Candida parapsilosis; assay: Antifungal activity against Candida parapsilosis infected cyclophosphamide-immunocompromized Crl:CD1(ICR) mouse assessed as fungal density in brain at 0.5 mg/kg, po for 5 days measured on day 12; type: functional
[2] = test system: Candida parapsilosis; assay: Antifungal activity against Candida parapsilosis infected cyclophosphamide-immunocompromized Crl:CD1(ICR) mouse assessed as fungal density in kidney at 0.5 mg/kg, po for 5 days measured on day 12; type: functional
Summary of the method: (§1)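 Female specific-pathogen-free ICR (Crl:CD-1) mice, ≈20–22 g, made neutropenic with cyclophosphamide 100 mg/kg i.p. once daily for 3 days. On day 3, infected i.p. with 1 × 10^4 C. parapsilosis ATCC 22019 blastospores. Oral gavage dosing began 6 h postinfection, then once daily for 5 days; placebo was 0.1 ml saline. Left kidney or lungs homogenized in 0.9% saline and plated on Sabouraud dextrose agar, 48 h at 35°C. Result is log10 cfu/g (n = 5).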

[3] = test system: Candida parapsilosis; assay: Antifungal activity against Candida parapsilosis infected cyclophosphamide-immunocompromized Crl:CD1(ICR) mouse assessed as fungal density in lung at 0.5 mg/kg, po for 5 days measured on day 12; type: functional; summary of the method: as §1
[4] = test system: Candida parapsilosis; assay: Antifungal activity against Candida parapsilosis infected cyclophosphamide-immunocompromized Crl:CD1(ICR) mouse assessed as survival at 0.5 mg/kg, po for 5 days; type: functional
Summary of the method: (§2)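 Female ICR (Crl:CD-1) mice on cyclophosphamide 100 mg/kg i.p. daily for 3 days, then infected i.p. on day 3 with 1 × 10^4 C. parapsilosis ATCC 22019 blastospores. Oral gavage dosing started 6 h postinfection and continued once daily for 5 days, with saline placebo. Mice observed thrice daily for […]. Moribund animals were killed and counted as dying the next day. Mean survival time compared to controls by one-way ANOVA and Kaplan–Meier.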

[5] = test system: HepG2; assay: Toxicity against human HepG2 cells at 6.25 ug/ml in presence of merine microbial F10104 extract; type: cell-based
[6] = test system: Candida parapsilosis; assay: Antifungal activity against Candida parapsilosis infected cyclophosphamide-immunocompromized Crl:CD1(ICR) mouse assessed as survival at 50 mg/kg, po for 5 days; type: functional; summary of the method: as §2
[7] = test system: HepG2; assay: Toxicity against human HepG2 cells at 50 ug/ml; type: cell-based
[8] = test system: Candida parapsilosis; assay: Antifungal activity against Candida parapsilosis infected cyclophosphamide-immunocompromized Crl:CD1(ICR) mouse assessed as fungal density in kidney at 0.5 mg/kg, po for 5 days measured on day 12 in presence beauvericin; type: functional; summary of the method: as §1
[9] = test system: Candida parapsilosis; assay: Antifungal activity against Candida parapsilosis infected cyclophosphamide-immunocompromized Crl:CD1(ICR) mouse assessed as survival at 0.5 mg/kg, po for 5 days in presence of beauvericin; type: functional; summary of the method: as §2
[10] = test system: Candida parapsilosis; assay: Antifungal activity against Candida parapsilosis infected cyclophosphamide-immunocompromized Crl:CD1(ICR) mouse assessed as fungal density in lung at 50 mg/kg, po for 5 days measured on day 12; type: functional; summary of the method: as §1
[11] = test system: HepG2; assay: Toxicity against human HepG2 cells at 100 ug/ml; type: cell-based
[12] = test system: Candida parapsilosis; assay: Antifungal activity against Candida parapsilosis infected cyclophosphamide-immunocompromized Crl:CD1(ICR) mouse assessed as survival at 10 mg/kg, po for 5 days; type: functional; summary of the method: as §2
[13] = test system: Candida parapsilosis; assay: Antifungal activity against Candida parapsilosis infected cyclophosphamide-immunocompromized Crl:CD1(ICR) mouse assessed as fungal density in lung at 0.5 mg/kg, po for 5 days measured on day 12 in presence beauvericin; type: functional; summary of the method: as §1
[14] = test system: Candida parapsilosis; assay: Antifungal activity against Candida parapsilosis infected cyclophosphamide-immunocompromized Crl:CD1(ICR) mouse assessed as fungal density in lung at 10 mg/kg, po for 5 days measured on day 12; type: functional; summary of the method: as §1
[15] = test system: Candida parapsilosis; assay: Antifungal activity against Candida parapsilosis infected cyclophosphamide-immunocompromized Crl:CD1(ICR) mouse assessed as fungal density in kidney at 10 mg/kg, po for 5 days measured on day 12; type: functional; summary of the method: as §1
[16] = test system: Candida parapsilosis; assay: Antifungal activity against Candida parapsilosis infected cyclophosphamide-immunocompromized Crl:CD1(ICR) mouse assessed as fungal density in kidney at 50 mg/kg, po for 5 days measured on day 12; type: functional; summary of the method: as §1

CC(C)[C@@H]1OC(=O)[C@@H](Cc2ccccc2)N(C)C(=O)[C@H](C(C)C)OC(=O)[C@@H](Cc2ccccc2)N(C)C(=O)[C@H](C(C)C)OC(=O)[C@@H](Cc2ccccc2)N(C)C1=O (single isomer, unassigned) [BEAUVERICIN]
Log10 cfu [1]: 3.2 | Log10 cfu [2]: 9.3 | Log10 cfu [3]: 5.2 | Survival [4]: 8.3 days

CC(=O)N1CCN(c2ccc(OCC3COC(Cn4ccnc4)(c4ccc(Cl)cc4Cl)O3)cc2)CC1 (centres undefined) [KETOCONAZOLE]
Activity [5]: Non-toxic | Survival [6]: 19.4 days | Activity [7]: Toxic | Log10 cfu [8]: 1.3 | Survival [9]: >21 days | Log10 cfu [2]: 8.4 | Log10 cfu [10]: 2.6 | Log10 cfu [3]: 4.8 | Activity [11]: Toxic | Survival [12]: 14.2 days | Log10 cfu [13]: 1.2 | Log10 cfu [14]: 3.5 | Log10 cfu [15]: 7.6 | Survival [4]: 9.2 days | Log10 cfu [16]: 5.5
